Assay results pooled from the literature.
Compare with care: the assays were run in different laboratories.
Target: Serine/threonine-protein kinase D2 (PRKD2, Homo sapiens, UniProt Q9BZL6)
Residues used in one study (Q9BZL6 1-878): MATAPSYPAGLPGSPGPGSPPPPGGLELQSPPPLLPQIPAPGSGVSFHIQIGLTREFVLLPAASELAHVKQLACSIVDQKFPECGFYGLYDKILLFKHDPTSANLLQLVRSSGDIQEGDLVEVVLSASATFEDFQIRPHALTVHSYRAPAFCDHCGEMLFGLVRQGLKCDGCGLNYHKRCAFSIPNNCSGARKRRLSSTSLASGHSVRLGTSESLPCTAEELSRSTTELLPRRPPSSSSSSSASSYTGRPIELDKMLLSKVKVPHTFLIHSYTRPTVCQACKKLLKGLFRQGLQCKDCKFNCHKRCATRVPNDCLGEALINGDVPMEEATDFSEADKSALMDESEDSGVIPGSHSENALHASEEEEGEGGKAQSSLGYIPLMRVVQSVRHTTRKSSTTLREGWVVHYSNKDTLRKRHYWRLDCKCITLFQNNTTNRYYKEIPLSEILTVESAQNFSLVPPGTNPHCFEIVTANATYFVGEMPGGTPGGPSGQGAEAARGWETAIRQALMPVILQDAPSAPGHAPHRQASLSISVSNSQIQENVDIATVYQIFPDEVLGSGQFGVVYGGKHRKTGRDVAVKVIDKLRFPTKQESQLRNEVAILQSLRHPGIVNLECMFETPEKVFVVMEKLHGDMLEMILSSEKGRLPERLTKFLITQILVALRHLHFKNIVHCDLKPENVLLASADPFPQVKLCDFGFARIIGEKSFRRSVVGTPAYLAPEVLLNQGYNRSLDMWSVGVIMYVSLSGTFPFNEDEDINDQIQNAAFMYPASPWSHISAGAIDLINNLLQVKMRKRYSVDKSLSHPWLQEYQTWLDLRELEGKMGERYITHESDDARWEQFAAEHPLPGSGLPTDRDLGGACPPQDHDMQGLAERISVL

Structure (SMILES)	read-out	action	technique	tested at	quantity	value
CCCCC(=O)Nc1ccc(-c2ccc3ncn(CCC)c(=O)c3c2)cn1	binding	–	competition with immobilised ligand	0.5 µM	remaining binding	88%
Cc1ccc(NC(=O)c2ccnc(C(F)(F)F)c2)cc1-c1cc(OCCO)nc(N2CCOCC2)c1	binding	–	–	1 µM	remaining binding	88%
Cc1cc(O)c(-c2ccc([C@@H](C)CN(C)C)cc2)c2c1[nH]c(=O)c1sccc12	enzyme activity	inhibitor	–	0.1 µM	inhibition	-4.52%
C1=C/COCc2cc(ccc2OCCN2CCCC2)Nc2nccc(n2)-c2cccc(c2)COC/1	binding	–	–	0.1 µM	remaining binding	100%
C=CC(=O)N1CCC([C@@H]2CCNc3c(C(N)=O)c(-c4ccc(Oc5ccccc5)cc4)nn32)CC1	enzyme activity	inhibitor	–	1 µM	inhibition	3%
C#Cc1cc(-c2cc(Nc3nc(N[C@@H](C)c4ccc(F)cn4)ncc3Cl)n[nH]2)ccc1C=O	enzyme activity	inhibitor	–	0.2 µM	inhibition	5.36%
CO[C@@H]1[C@H](N(C)C(=O)c2ccccc2)C[C@H]2O[C@]1(C)n1c3ccccc3c3c4c(c5c6ccccc6n2c5c31)C(=O)NC4	enzyme activity	inhibitor	–	1 µM	inhibition	18%
C[C@H]1CC[C@H](n2c3cnccc3c3cnc(Nc4ccc5c(n4)CCN(C(=O)CO)C5)nc32)CC1	cell-free assay	–	–	1 µM	remaining signal	100%
COc1ccc2oc(-c3ccc4nc(N)oc4c3)c/c(=N\c3ccccc3NC(=O)CCN)c2c1	binding	–	–	1 µM	remaining binding	94%
